One data set concerns Salmonella typhimurium. Briefly: Mutagenicity in Salmonella typhimurium TA98 assessed as number of revertants at 10 ug/plate by Ames test (reference value: 23 +/- 3). The conditions noted are these: salmonella enterica subsp. enterica serovar typhimurium. Type of data set: toxicity, organism-based.
The test system of data set [1] is Mus musculus. Briefly: Anticonvulsant activity in ip dosed albino Carworth Farms No.1 mouse assessed as protection against 6-Hz electroshock-induced seizures after 0.25 hrs. The class given is functional. The conditions noted are these: Carworth Farms No.1, ip. The method in brief:
(§1)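 Quantitative i.p. evaluation in Carworth Farms No.1 albino mice, with graded doses in 0.5% methylcellulose. MES, scPTZ or 6-Hz (32 mA) seizure tests were run at 0.25 h.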

The next data set concerns Rattus norvegicus. The data set is described as follows: Anticonvulsant activity in po dosed Sprague-Dawley rat assessed as protection against subcutaneous dosed pentetrazol-induced seizures after 0.5 hrs. Type of data set: functional. The method in brief:
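Sprague-Dawley rats received graded oral doses suspended or dissolved in 0.5% methylcellulose. Challenge was maximal electroshock or subcutaneous pentetrazol at the stated time after dosing.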

Data set [2] relates to Mus musculus. Briefly: Anticonvulsant activity in ip dosed albino Carworth Farms No.1 mouse assessed as protection against subcutaneous dosed pentetrazol-induced seizures after 0.25 hrs. The class given is functional. The conditions noted are these: Carworth Farms No.1, 0.25 h. The method in brief:
as §1

Data set [3] relates to Mus musculus. Briefly: Anticonvulsant activity in albino Carworth Farms No.1 mouse assessed as protection against maximal electroshock-induced seizures at 100 mg/kg, ip after 4 hrs. The class given is functional, organism-based. The method in brief: (§2)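 Mouse i.p. screen in Carworth Farms No.1 albino mice at 30, 100 or 300 mg/kg in 0.5% methylcellulose. Testing was at 0.5 and 4 h after injection, by maximal electroshock or by subcutaneous pentetrazol challenge. Scoring was number protected / number used.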

The nature of data set [4]: Lipophilicity of the compound using 85% methanol in water at 1 mg/ml by RT-TLC analysis. Type of data set: physicochemical. As to conditions: buffer. A digest of the protocol:
(§3)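 Reversed-phase TLC with a methanol–water mobile phase at the stated methanol content (v/v). Compounds were spotted from 1 mg/mL methanol solutions after 1 h chamber saturation and located under UV light. Rf was measured and RM = log(1/Rf − 1) calculated.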

Data set [5] relates to Mus musculus. Briefly: Anticonvulsant activity in albino Carworth Farms No.1 mouse assessed as protection against 6-Hz electroshock-induced seizures at 100 mg/kg, ip after 2 hrs. Type of data set: functional, organism-based. The method in brief: (§4)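 Carworth Farms No.1 albino mice were dosed i.p. at 100 mg/kg (0.5% methylcellulose solution or suspension). 6-Hz seizures were induced at 32 mA at 0.25, 0.5, 1.0, 2.0 and 4 h after injection. Results are given as animals protected / animals tested.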

A short description of data set [6]: Lipophilicity of the compound using 90% methanol in water at 1 mg/ml by RT-TLC analysis. The class given is physicochemical. The conditions noted are these: buffer. The method in brief: as §3
A short description of data set [7]: Lipophilicity of the compound at 1 mg/ml by RT-TLC analysis relative to 0% methanol. The class given is physicochemical. The conditions noted are these: methanol/water. A digest of the protocol:
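Reversed-phase TLC used methanol–water mobile phases of 95–65% methanol. Compounds were applied from 1 mg/mL methanol solutions after 1 h chamber saturation, with UV detection. RM = log(1/Rf − 1) was calculated at each methanol level and extrapolated linearly (RM = RM0 + bC) to 0% methanol to give RM0.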

The test system of data set [8] is Mus musculus. Briefly: Anticonvulsant activity in albino Carworth Farms No.1 mouse assessed as protection against 6-Hz electroshock-induced seizures at 100 mg/kg, ip after 1 hr. Type of data set: functional, organism-based. A digest of the protocol:
as §4

The subject of data set [9] is Mus musculus. Briefly: Anticonvulsant activity in albino Carworth Farms No.1 mouse assessed as protection against 6-Hz electroshock-induced seizures at 100 mg/kg, ip after 0.5 hrs. Type of data set: functional, organism-based. A digest of the protocol: as §4
Data set [10] can be described thus: Lipophilicity of the compound using 75% methanol in water at 1 mg/ml by RT-TLC analysis. Type of data set: physicochemical. The conditions noted are these: buffer. A digest of the protocol:
as §3

Data set [11] deals with Mus musculus. Briefly: Anticonvulsant activity in albino Carworth Farms No.1 mouse assessed as protection against maximal electroshock-induced seizures at 100 mg/kg, ip after 0.5 hrs. Type of data set: functional, organism-based. A digest of the protocol:
as §2

The subject of data set [12] is Mus musculus. Briefly: Anticonvulsant activity in albino Carworth Farms No.1 mouse assessed as protection against subcutaneous dosed pentetrazol-induced seizures at 100 mg/kg, ip after 0.5 hrs. Type of data set: functional, organism-based. The method in brief: as §2
Data set [13] relates to Mus musculus. The data set is described as follows: Neurotoxicity in albino Carworth Farms No.1 mouse at 300 mg/kg, ip after 4 hrs by rotarod test. The conditions noted are these: in vivo. Type of data set: toxicity, organism-based. The method in brief: (§5)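 Mice (albino Carworth Farms No.1) were dosed i.p. at 30, 100 or 300 mg/kg in 0.5% methylcellulose. They were tested 0.5 and 4 h later on a 1-inch knurled rod rotating at 6 rpm. Neurotoxicity was scored if a mouse could not stay on the rod for at least 1 min in each of three trials. Results are given as animals toxic/animals tested, with deaths noted.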

Data set [14] deals with Mus musculus. The data set is described as follows: Anticonvulsant activity in albino Carworth Farms No.1 mouse assessed as protection against 6-Hz electroshock-induced seizures at 100 mg/kg, ip after 4 hrs. Type of data set: functional, organism-based. The method in brief:
as §4

The subject of data set [15] is Mus musculus. Briefly: Neurotoxicity in albino Carworth Farms No.1 mouse at 100 mg/kg, ip after 0.5 hrs by rotarod test. The class given is toxicity, organism-based. As to conditions: in vivo. The method in brief: as §5
In data set [16] the test system is Mus musculus. Briefly: Anticonvulsant activity in albino Carworth Farms No.1 mouse assessed as protection against subcutaneous dosed pentetrazol-induced seizures at 100 mg/kg, ip after 4 hrs. Type of data set: functional, organism-based. The method in brief: as §2
For data set [17], the system named is Mus musculus. Briefly: Neurotoxicity in albino Carworth Farms No.1 mouse at 100 mg/kg, ip after 4 hrs by rotarod test. Type of data set: toxicity, organism-based. The conditions noted are these: in vivo. The method in brief: as §5
Data set [18] concerns Mus musculus. The data set is described as follows: Anticonvulsant activity in albino Carworth Farms No.1 mouse assessed as protection against 6-Hz electroshock-induced seizures at 100 mg/kg, ip after 0.25 hrs. Type of data set: functional, organism-based. A digest of the protocol: as §4
A short description of data set [19]: Lipophilicity of the compound using 95% methanol in water at 1 mg/ml by RT-TLC analysis. Type of data set: physicochemical. The conditions noted are these: buffer. The method in brief:
as §3

Data set [20] concerns Mus musculus. The data set is described as follows: Neurotoxicity in albino Carworth Farms No.1 mouse at 30 mg/kg, ip after 4 hrs by rotarod test. As to conditions: in vivo. The class given is toxicity, organism-based. The method in brief:
as §5

Data set [21] can be described thus: Lipophilicity of the compound using 65% methanol in water at 1 mg/ml by RT-TLC analysis. The class given is physicochemical. As to conditions: buffer. A digest of the protocol:
as §3

Structures are written as SMILES. Active and inactive are the calls of the source. No cut-off for these calls is given here.

Turning to `Nc1ccc([N+](=O)[O-])cc1N`, the Activity in the data set on Salmonella typhimurium is 647.
As for `CCCC(CCC)C(=O)O` [VALPROIC ACID], the ED50 in the data set with Mus musculus [1] amounted to 126 mg/kg; with Rattus norvegicus it was 646 mg/kg; in the data set on Mus musculus [2], 220 mg/kg.
With `CC(NC(=O)/C=C/c1ccccc1)C(=O)NCN1CCCCC1` (racemic), the result in the data set on Mus musculus [3], with Mus musculus [5], in the data set on Mus musculus [8], in the data set with Mus musculus [9], with Mus musculus [11] and in the data set with Mus musculus [12] was inactive. Besides, the outcome in the data set with Mus musculus [14], with Mus musculus [16] and in the data set with Mus musculus [18] was inactive. Also, the Rm is recorded as -0.02 in data set [4]; -0.27 in data set [6]; 1.758 in data set [7]; 0.1 in data set [10]; -0.39 in data set [19]; 0.5 in [21]. The Activity result with Mus musculus [13], in the data set on Mus musculus [15], with Mus musculus [17] and with Mus musculus [20] was “Non-toxic” each time.
